From publication PMC5730364 (Investigative Ophthalmology & Visual Science, 2017)
Square brackets hold non-standard residues; d marks the D form. Peptide text beside a SMILES is read from it. Orn = NCCC[C@H](N)C(=O)O

Tests used:
[1] = tested on: corneal epithelial scrape wounds; assay: In vivo corneal epithelial wound healing; parameters: species or system C57BL/6 mice
In short: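 C57BL/6 mice (9–13 weeks) were anaesthetised with ketamine 100 mg/kg plus xylazine 10 mg/kg ip. A 2-mm diameter corneal epithelial scrape wound was made in the right eye with an Algerbrush. Then 5 μL of test peptide (2, 64 or 640 μg/mL) or PBS vehicle was applied topically immediately, 5 min later, and at 6, 12 and 18 h. Wounds were stained with 1.5 μL 1% sodium fluorescein every 6 h until closure (24 h), imaged, and their areas measured.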

S. aureus 49525_Xen36 = assay: Time-kill bactericidal activity, bioluminescence; format: cell-based, Staphylococcus aureus; settings: 30 minutes' incubation, Fig. 4
In short: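 Bioluminescent S. aureus Xen36 was grown from a single colony in LB overnight at 37°C with agitation. It was diluted 1:10 into fresh LB for 2 h at 37°C to mid-log phase and adjusted by OD600 to 1 × 10⁷ CFU/mL. Then 100 μL per well was exposed to a concentration series of test peptide for 30 min. Viable-cell luminescence was read by IVIS Lumina imaging (open filter, binning 4, f-stop 1, 30 s count). Results are mean ± SE of triplicates from two independent experiments.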

P. aeruginosa 19660_Xen5 = assay: Time-kill bactericidal activity, bioluminescence; format: cell-based, Pseudomonas aeruginosa; settings: Fig. 2
In short: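 Luciferase-tagged strain grown from a single colony in LB at 37°C overnight with agitation, diluted 1:10 into fresh LB and grown 2 h at 37°C to mid-log. Adjusted by OD600 to 1 × 10⁷ CFU/mL and exposed to test compound at several concentrations for 0, 30, 60 and 120 min. Viable cells quantified noninvasively by bioluminescence imaging. Mean ± SE of triplicates from two independent experiments.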

| Structure (SMILES) | wound closure vs vehicle ([1]; at 24 hours following topical ocular administration, 2, 64 or 640 μg/mL) | effect on corneal epithelial wound healing ([1]; mice, topical 5 μL RP444 2, 64 or 640 μg/mL at 0 h, 5 minutes, 6, 12, 18 hours post wound, two independent experiments, n = 7-10 mice/group) | bactericidal activity against S. aureus (S. aureus 49525_Xen36) | bactericidal activity following 60 minutes of exposure (P. aeruginosa 19660_Xen5; 60 minutes) | bactericidal activity during the short incubation time period (P. aeruginosa 19660_Xen5; 2 hours) |
| --- | --- | --- | --- | --- | --- |
| C[C@H](NC(=O)[C@H](Cc1ccccc1)NC(=O)[C@H](C)NC(=O)[C@H](Cc1ccccc1)NC(=O)[C@H](CCCN)NC(=O)[C@H](C)NC(=O)[C@H](Cc1ccccc1)NC(=O)[C@H](CCCN)NC(=O)[C@H](CCCN)NC(=O)[C@H](C)NC(=O)[C@H](Cc1ccccc1)NC(=O)[C@H](CCCN)NC(=O)[C@H](CCCN)NC(=O)[C@H](Cc1ccccc1)NC(=O)[C@H](CCCN)NC(=O)[C@H](CCCN)NC(=O)[C@H](C)NC(=O)[C@H](Cc1ccccc1)NC(=O)[C@H](CCCN)NC(=O)[C@H](CCCN)NC(=O)[C@H](C)NC(=O)[C@@H](N)Cc1ccccc1)C(=O)N[C@@H](Cc1ccccc1)C(=O)O [RP444] (H-FA[Orn][Orn]FA[Orn][Orn]F[Orn][Orn]FA[Orn][Orn]FA[Orn]FAFAF-OH) | No statistically significant difference in closure | did not affect corneal epithelial wound healing | – | – | – |
| NC[C@H]1O[C@H](O[C@H]2[C@H](O)[C@@H](O[C@H]3O[C@H](CO)[C@@H](O)[C@H](N)[C@H]3O)[C@H](N)C[C@@H]2N)[C@H](N)C[C@@H]1O [tobramycin] | – | – | neither tobramycin nor vancomycin exhibited any bactericidal effect | bactericidal effects at 60 minutes | – |
| CN[C@H](CC(C)C)C(=O)N[C@H]1C(=O)N[C@@H](CC(N)=O)C(=O)N[C@H]2C(=O)N[C@H]3C(=O)N[C@H](C(=O)N[C@H](C(=O)O)c4cc(O)cc(O)c4-c4cc3ccc4O)[C@H](O)c3ccc(c(Cl)c3)Oc3cc2cc(c3O[C@@H]2O[C@H](CO)[C@@H](O)[C@H](O)[C@H]2O[C@H]2C[C@](C)(N)[C@H](O)[C@H](C)O2)Oc2ccc(cc2Cl)[C@H]1O [vancomycin] | – | – | neither tobramycin nor vancomycin exhibited any bactericidal effect | – | no evidence of bactericidal activity |
